According to ChEMBL document CHEMBL2169747, “Synthesis and biological properties of highly sequence-specific-alkylating N-methylpyrrole-N-methylimidazole polyamide conjugates” (J Med Chem, 2012):
Active and inactive are the calls of the source. The rule behind the calls is not given here.

How the values were obtained:
[1] = test system: A549; test: Downregulation of TCF12 gene expression in human A549 cells at 100 nM after 12 hrs by microarray analysis relative to control; type: functional
In short: (§1)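 A549 cells (RPMI-1640, 10% heat-inactivated FBS, penicillin/streptomycin, 37 °C, 5% CO2) seeded at 4 × 10^5 per 60 mm dish. Exposed 12 h to conjugate at 21, 26, 34 or 100 nM in medium with 0.1% DMSO, against 0.1% DMSO control. Whole-genome (~25 000 genes) expression profiled by microarray.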

[2] = test system: A549; test: Upregulation of CDKN1A gene expression in human A549 cells at 100 nM after 12 hrs by microarray analysis relative to control; type: functional
In short: (§2)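 4 ×10^5 A549 cells seeded per 60 mm dish and treated 12 h with conjugate (21, 26, 34 or 100 nM) in medium; control medium contained 0.1% DMSO, with conjugates added as 0.1% DMSO solutions. Whole human genome (~25 000 genes) expression profiled by microarray against the DMSO control. A549 culture: RPMI-1640 with 10% heat-inactivated FBS, penicillin/streptomycin, 37 °C, 5% CO2.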

[3] = test system: PC-3; test: Cytotoxicity against human PC3 cells assessed as cell growth inhibition after 48 hrs by microplate reader analysis; type: functional, cell-based; conditions: PC-3, 48 h
In short: (§3)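 Medium was RPMI-1640 for EBC-1, A549 and DU145, and DMEM for PC-3, SK-N-SH and K562. Both media had 10% heat-inactivated FBS plus penicillin/streptomycin; cells were kept at 37 °C, 5% CO2. Cells were seeded at 5000/well and given compound from DMSO stock (final 0.1% DMSO) for 48 h. Viability was read by WST-8 colorimetry, absorbance at 450 and 600 nm, and IC50 determined.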

[4] = test system: A549; test: Downregulation of EFA6R gene expression in human A549 cells at 100 nM after 12 hrs by microarray analysis relative to control; type: functional
In short: (§4)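 A549 cells, 4 × 10^5 per 60 mm dish, were exposed to conjugate for 12 h in medium with 0.1% DMSO; vehicle control was 0.1% DMSO. Whole human genome (~25 000 genes) expression was profiled by microarray and expression compared with the control.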

[5] = test system: A549; test: Downregulation of NP_653244.1 gene expression in human A549 cells at 100 nM after 12 hrs by microarray analysis relative to control; type: functional; in short: as §1
[6] = test system: A549; test: Cytotoxicity against human A549 cells assessed as cell growth inhibition after 48 hrs by microplate reader analysis; type: functional, cell-based; conditions: A549, 48 h; in short: as §3
[7] = test system: A549; test: Upregulation of FDXR gene expression in human A549 cells at 100 nM after 12 hrs by microarray analysis relative to control; type: functional; in short: as §2
[8] = test system: A549; test: Downregulation of FAF1 gene expression in human A549 cells at 100 nM after 12 hrs by microarray analysis relative to control; type: functional; in short: as §4
[9] = test system: A549; test: Upregulation of BBC3 gene expression in human A549 cells at 100 nM after 12 hrs by microarray analysis relative to control; type: functional; in short: as §1
[10] = test system: A549; test: Downregulation of FUT8 gene expression in human A549 cells at 100 nM after 12 hrs by microarray analysis relative to control; type: functional; in short: as §4
[11] = test system: A549; test: Downregulation of GULP1 gene expression in human A549 cells at 100 nM after 12 hrs by microarray analysis relative to control; type: functional; in short: as §4
[12] = test system: A549; test: Upregulation of HES2 gene expression in human A549 cells at 100 nM after 12 hrs by microarray analysis relative to control; type: functional; in short: as §2
[13] = test system: A549; test: Downregulation of NP_060504.1 gene expression in human A549 cells at 100 nM after 12 hrs by microarray analysis relative to control; type: functional; in short: as §4
[14] = test system: A549; test: Upregulation of BTG2 gene expression in human A549 cells at 100 nM after 12 hrs by microarray analysis relative to control; type: functional; in short: as §1
[15] = test system: A549; test: Downregulation of UVRAG gene expression in human A549 cells at 100 nM after 12 hrs by microarray analysis relative to control; type: functional; in short: as §1
[16] = test system: A549; test: Upregulation of U124 gene expression in human A549 cells at 100 nM after 12 hrs by microarray analysis relative to control; type: functional; in short: as §2
[17] = test system: A549; test: Downregulation of PDE7B gene expression in human A549 cells at 100 nM after 12 hrs by microarray analysis relative to control; type: functional; in short: as §1
[18] = test system: A549; test: Downregulation of Q8TC78 gene expression in human A549 cells at 100 nM after 12 hrs by microarray analysis relative to control; type: functional; in short: as §1
[19] = test system: A549; test: Downregulation of RPS6KC1 gene expression in human A549 cells at 100 nM after 12 hrs by microarray analysis relative to control; type: functional; in short: as §1
[20] = test system: A549; test: Upregulation of NPPC gene expression in human A549 cells at 100 nM after 12 hrs by microarray analysis relative to control; type: functional; in short: as §2
[21] = test system: A549; test: Downregulation of SEMA3A gene expression in human A549 cells at 100 nM after 12 hrs by microarray analysis relative to control; type: functional; in short: as §1
[22] = test system: DU-145; test: Cytotoxicity against human DU145 cells assessed as cell growth inhibition after 48 hrs by microplate reader analysis; type: functional, cell-based; conditions: DU-145, 48 h; in short: as §3
[23] = test system: A549; test: Downregulation of NCOA1 gene expression in human A549 cells at 100 nM after 12 hrs by microarray analysis relative to control; type: functional; in short: as §4
[24] = test system: A549; test: Downregulation of PTPRK gene expression in human A549 cells at 100 nM after 12 hrs by microarray analysis relative to control; type: functional; in short: as §1
[25] = Cytotoxicity against human EBC1 cells assessed as cell growth inhibition after 48 hrs by microplate reader analysis; type: functional, cell-based; conditions: EBC-1, 48 h; in short: as §3
[26] = test system: K562; test: Cytotoxicity against human K562 cells assessed as cell growth inhibition after 48 hrs by microplate reader analysis; type: functional, cell-based; conditions: K562, 48 h; in short: as §3
[27] = test system: A549; test: Downregulation of NP_056993.2 gene expression in human A549 cells at 100 nM after 12 hrs by microarray analysis relative to control; type: functional; in short: as §4
[28] = test system: A549; test: Downregulation of DYM gene expression in human A549 cells at 100 nM after 12 hrs by microarray analysis relative to control; type: functional; in short: as §4
[29] = test system: A549; test: Upregulation of MDM2 gene expression in human A549 cells at 100 nM after 12 hrs by microarray analysis relative to control; type: functional; in short: as §2
[30] = test system: A549; test: Downregulation of NP_112224.1 gene expression in human A549 cells at 100 nM after 12 hrs by microarray analysis relative to control; type: functional; in short: as §4
[31] = test system: Nucleic Acid; test: Induction of 208-bp PCR fragment DNA cleavage at 10 to 200 nM after 12 h by PAGE analysis
[32] = test system: A549; test: Upregulation of RRAD gene expression in human A549 cells at 100 nM after 12 hrs by microarray analysis relative to control; type: functional; in short: as §2
[33] = test system: A549; test: Downregulation of SUPT3H gene expression in human A549 cells at 100 nM after 12 hrs by microarray analysis relative to control; type: functional; in short: as §1
[34] = test system: SK-N-SH; test: Cytotoxicity against human SK-N-SH cells assessed as cell growth inhibition after 48 hrs by microplate reader analysis; type: functional, cell-based; in short: as §3
[35] = test system: A549; test: Downregulation of XRCC4 gene expression in human A549 cells at 100 nM after 12 hrs by microarray analysis relative to control; type: functional; in short: as §1
[36] = test system: A549; test: Upregulation of GADD45A gene expression in human A549 cells at 100 nM after 12 hrs by microarray analysis relative to control; type: functional; in short: as §2
[37] = test system: A549; test: Downregulation of ELP4 gene expression in human A549 cells at 100 nM after 12 hrs by microarray analysis relative to control; type: functional; in short: as §4

CC(=O)Nc1cn(C)c(C(=O)Nc2cn(C)c(C(=O)Nc3cc(C(=O)NCCC(=O)Nc4cc(C(=O)NCCCC(=O)Nc5cn(C)c(C(=O)NCCC(=O)Nc6cc(C(=O)Nc7ccc8[nH]c(C(=O)N9CC(CCl)c%10c9cc(O)c9ccccc%109)cc8c7)n(C)c6)n5)n(C)c4)n(C)c3)n2)n1 (racemic)
fold change (FC) [1]: 0.074
fold change (FC) [2]: 9
IC50 [3]: 29.5 nM
fold change (FC) [4]: 0.058
fold change (FC) [5]: 0.061
IC50 [6]: 100 nM
fold change (FC) [7]: 8.2
fold change (FC) [8]: 0.071
fold change (FC) [9]: 10.7
fold change (FC) [10]: 0.035
fold change (FC) [11]: 0.062
fold change (FC) [12]: 19.2
fold change (FC) [13]: 0.068
fold change (FC) [14]: 13
fold change (FC) [15]: 0.066
fold change (FC) [16]: 10.3
fold change (FC) [17]: 0.064
fold change (FC) [18]: 0.056
fold change (FC) [19]: 0.038
fold change (FC) [20]: 10.5
fold change (FC) [21]: 0.063
IC50 [22]: 11.2 nM
fold change (FC) [23]: 0.068
fold change (FC) [24]: 0.026
IC50 [25]: 550 nM
IC50 [26]: 15.5 nM
fold change (FC) [27]: 0.076
fold change (FC) [28]: 0.08
fold change (FC) [29]: 15.6
fold change (FC) [30]: 0.058
Activity [31]: Active
fold change (FC) [32]: 11.2
fold change (FC) [33]: 0.052
IC50 [34]: 129 nM
fold change (FC) [35]: 0.067
fold change (FC) [36]: 8.3
fold change (FC) [37]: 0.045
